Laboratory results as given in ChEMBL document CHEMBL3779815, “Synthesis of newer 1,2,3-triazole linked chalcone and flavone hybrid compounds and evaluation of their antimicrobial and cytotoxic activities” (Eur J Med Chem, 2016).
Values after ≈ are worked out from the molar mass of the structure shown.

Tests used:
Staphylococcus aureus = assay: Antibacterial activity against Staphylococcus aureus […] after 18 to 24 hrs by micro-dilution method; type: functional
Enterococcus faecalis = assay: Antibacterial activity against Enterococcus faecalis ATCC 29212 after 18 to 24 hrs by micro-dilution assay; type: functional
Escherichia coli = assay: Antibacterial activity against Escherichia coli ATCC 35218 after 18 to 24 hrs by micro-dilution method; type: functional
Pseudomonas aeruginosa = assay: Antibacterial activity against Pseudomonas aeruginosa […] after 18 to 24 hrs by micro-dilution method; type: functional
Shigella boydii = assay: Antibacterial activity against Shigella boydii clinical isolate after 18 to 24 hrs by micro-dilution method; type: functional
Klebsiella pneumoniae = assay: Antibacterial activity against Klebsiella pneumoniae ATCC 27736 after 18 to 24 hrs by micro-dilution method; type: functional
Candida albicans [1] = assay: Antifungal activity against Candida albicans ATCC 90028 after 18 to 24 hrs by micro-dilution method; type: functional
Summary of the method: (§1)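 Microdilution MIC run as the antibacterial protocol but on Sabouraud dextrose […] pH 7.3±0.2; compounds 100 to 0.78 μg/mL in twofold steps; saline-prepared inocula 1-2 × 10⁷ cfu/mL, 0.01 mL added; 37 °C aerobic, 18-24 h; MIC read as lowest concentration without visible growth or turbidity; fluconazole reference.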

Candida albicans [2] = assay: Antifungal activity against Candida albicans clinical isolate after 18 to 24 hrs by micro-dilution method; type: functional; summary of the method: as §1
Candida tropicalis = assay: Antifungal activity against Candida tropicalis ATCC 750 after 18 to 24 hrs by micro-dilution method; type: functional; summary of the method: as §1
Candida parapsilosis = assay: Antifungal activity against Candida parapsilosis ATCC 22019 after 18 to 24 hrs by micro-dilution method; type: functional; details: Lodderomyces parapsilosis; summary of the method: as §1
Cryptococcus neoformans = assay: Antifungal activity against Cryptococcus neoformans clinical isolate after 18 to 24 hrs by micro-dilution method; type: functional; summary of the method: as §1
Arthrodermataceae = assay: Antifungal activity against Dermatophyte clinical isolate after 18 to 24 hrs by micro-dilution method; type: functional; summary of the method: as §1
Aspergillus niger = assay: Antifungal activity against Aspergillus niger clinical isolate after 18 to 24 hrs by micro-dilution method; type: functional; summary of the method: as §1
Aspergillus fumigatus = assay: Antifungal activity against Aspergillus fumigatus clinical isolate after 18 to 24 hrs by micro-dilution method; type: functional; summary of the method: as §1
Plasmodium falciparum = assay: Antimalarial activity against erythrocytic stage of chloroquine sensitive Plasmodium falciparum 3D7 assessed as inhibition of parasitemia after 48 hrs by Giemsa staining based microscopic analysis; type: functional, organism-based; details: 3D7, 48 h
Summary of the method: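 Asynchronous culture on human O⁺ erythrocytes, 1-1.5% parasitemia, 4% hematocrit, RPMI-1640 with HEPES, NaHCO₃, glutamine, gentamycin, Albumax II; drug 0.10-100 μg/mL, 48 h, 37 °C, medium changed at 24 h; triplicate wells; Giemsa thin smears, about 4,000 erythrocytes counted at 1,000X; % parasitemia inhibition versus control gives IC50.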

[3] = Cytotoxicity against human HuH7 cells after 72 hrs by MTT assay; type: cell-based, Huh-7
Summary of the method: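 Huh-7 cells, 4 × 10³/well in DMEM with 10% FBS and penicillin-streptomycin-glutamine; eight 2-fold dilutions 100-0.78 μg/mL, 72 h; MTT added 2-4 h, then isopropanol/Triton X-100/HCl solubilization 2 h dark, RT; absorbance 570 nm; CC50 as mean of at least two experiments in duplicate.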

SMILES | MIC (Staphylococcus aureus) [µg/mL] | MIC (Enterococcus faecalis) [µg/mL] | MIC (Escherichia coli) [µg/mL] | MIC (Pseudomonas aeruginosa) [µg/mL] | MIC (Shigella boydii) [µg/mL] | MIC (Klebsiella pneumoniae) [µg/mL] | MIC (Candida albicans [1]) [µg/mL] | MIC (Candida albicans [2]) [µg/mL] | MIC (Candida tropicalis) [µg/mL] | MIC (Candida parapsilosis) [µg/mL] | MIC (Cryptococcus neoformans) [µg/mL] | MIC (Arthrodermataceae) [µg/mL] | MIC (Aspergillus niger) [µg/mL] | MIC (Aspergillus fumigatus) [µg/mL] | IC50 (Plasmodium falciparum) [µg/mL] | CC50 at 72 h [3] [µg/mL]
COc1cc(O)c(C(=O)/C=C/c2ccc(OCc3cn(-c4ccc(F)c(Cl)c4)nn3)c(OCc3cn(-c4ccc(F)c(Cl)c4)nn3)c2)c(OC)c1 | > 100 | 100 (≈ 136 µM) | > 100 | > 100 | 100 (≈ 136 µM) | > 100 | > 100 | > 100 | > 100 | > 100 | > 100 | > 100 | > 100 | > 100 | 10.9 (≈ 14.8 µM) | > 100
COc1cc(O)c(C(=O)/C=C/c2ccc(OCc3cn(-c4ccc(F)c(Cl)c4)nn3)c(OC)c2)c(OC)c1 | > 100 | 50 (≈ 92.6 µM) | 50 (≈ 92.6 µM) | 100 (≈ 185 µM) | 25 (≈ 46.3 µM) | > 100 | > 100 | > 100 | > 100 | > 100 | > 100 | > 100 | 100 (≈ 185 µM) | > 100 | 2.74 (≈ 5.07 µM) | > 100
COc1cc(O)c(C(=O)/C=C/c2ccc(OCc3cn(-c4ccc(Cl)cc4)nn3)c(OCc3cn(-c4ccc(Cl)cc4)nn3)c2)c(OC)c1 | > 100 | > 100 | 100 (≈ 143 µM) | > 100 | > 100 | 100 (≈ 143 µM) | > 100 | > 100 | > 100 | > 100 | > 100 | > 100 | > 100 | > 100 | 12.8 (≈ 18.2 µM) | > 100
COc1cc(OC)c2c(=O)cc(-c3ccc(OCc4cn(-c5ccc(F)cc5Cl)nn4)c(OCc4cn(-c5ccc(F)cc5Cl)nn4)c3)oc2c1 | > 100 | > 100 | > 100 | > 100 | > 100 | > 100 | 12.5 (≈ 17 µM) | 12.5 (≈ 17 µM) | 6.25 (≈ 8.52 µM) | 12.5 (≈ 17 µM) | 12.5 (≈ 17 µM) | 6.25 (≈ 8.52 µM) | 12.5 (≈ 17 µM) | 12.5 (≈ 17 µM) | 14.5 (≈ 19.7 µM) | > 100
COc1cc(O)c(C(=O)/C=C/c2ccc(OCc3cn(-c4ccc(F)cc4Cl)nn3)c(OCc3cn(-c4ccc(F)cc4Cl)nn3)c2)c(OC)c1 | > 100 | > 100 | > 100 | 100 (≈ 136 µM) | > 100 | > 100 | > 100 | > 100 | > 100 | > 100 | > 100 | > 100 | > 100 | > 100 | 8.55 (≈ 11.6 µM) | > 100
COc1cc(OC)c2c(=O)cc(-c3ccc(OCc4cn(-c5ccc(F)cc5F)nn4)c(OC)c3)oc2c1 | > 100 | > 100 | > 100 | > 100 | > 100 | > 100 | > 100 | > 100 | > 100 | > 100 | > 100 | > 100 | > 100 | > 100 | 4.79 (≈ 9.19 µM) | > 100
COc1cc(O)c(C(=O)/C=C/c2ccc(OC)c(OCc3cn(-c4ccc(F)c(Cl)c4)nn3)c2)c(OC)c1 | > 100 | 100 (≈ 185 µM) | 100 (≈ 185 µM) | > 100 | > 100 | > 100 | > 100 | > 100 | 100 (≈ 185 µM) | > 100 | 100 (≈ 185 µM) | > 100 | > 100 | > 100 | 7.52 (≈ 13.9 µM) | > 100
COc1cc(OC)c2c(=O)cc(-c3ccc(OCc4cn(-c5ccc(F)c(Cl)c5)nn4)c(OC)c3)oc2c1 | > 100 | > 100 | > 100 | > 100 | > 100 | > 100 | 12.5 (≈ 23.2 µM) | 12.5 (≈ 23.2 µM) | 12.5 (≈ 23.2 µM) | 12.5 (≈ 23.2 µM) | 6.25 (≈ 11.6 µM) | 12.5 (≈ 23.2 µM) | 50 (≈ 92.9 µM) | 50 (≈ 92.9 µM) | 4.48 (≈ 8.33 µM) | > 100
